Measurements pooled from the literature.
Lines come from different studies, so protocols differ.
MTNR1A: Melatonin receptor type 1A (MTNR1A, Homo sapiens, UniProt P48039)

COc1ccc2cccc(C(CO)CNC(=O)CF)c2c1 (stereo not drawn)
Emax (MTNR1A; GTPγS binding, agonist, radiometric; cell membranes): 47%

Nc1ncc(-c2nc(N3CCOCC3)nc(N3CCOCC3)n2)c(C(F)F)n1
remaining binding (Serine/threonine-protein kinase DCLK3 (DCLK3, Homo sapiens, UniProt Q9C098); binding, competition with immobilised ligand; 10 µM): 73%

Cc1nn(C)cc1-c1nc2c(N3CCN(Cc4ccc(Cl)cc4)CC3)c(Cl)cnc2[nH]1
remaining binding (Receptor-type tyrosine-protein kinase FLT3 (FLT3, Homo sapiens, UniProt P36888); binding, competition with immobilised ligand; 1 µM): 0.4%

CCN(CC)CCCC[C@H](NC(=O)[C@H](CC(C)C)NC(=O)[C@H](C)NC(=O)[C@H](Cc1ccccc1)NC(=O)c1ccc(C(C)(C)C)cc1)C(=O)N[C@@H](CO)C(=O)OC
remaining binding (B2 bradykinin receptor (BDKRB2, Homo sapiens, UniProt P30411); ligand displacement, radioligand; 10 µM): 107%

COc1ncccc1-c1cnn2ccc(N3CCN(C(=O)OC(C)C)CC3)nc12
remaining binding (Serine/threonine-protein kinase ULK3 (ULK3, Homo sapiens, UniProt Q6PHR2); binding, competition with immobilised ligand; 1 µM): 54%

C#Cc1n[nH]c2c(-c3cn([C@@H](C)c4ccccn4)c(=O)[nH]c3=O)cc(F)cc12
inhibition (Rho-associated protein kinase 2 (ROCK2, Homo sapiens, UniProt O75116); enzyme activity, inhibitor; 0.1 µM): 1.2%

COc1ccc2[nH]cc(CCNC(=O)CI)c2c1
Emax (MTNR1A; GTPγS binding, agonist, radiometric; cell membranes): 83%

CN[C@@]1(c2ccccc2Cl)CCCCC1=O
inhibition (Fatty-acid amide hydrolase 1 (FAAH, Homo sapiens, UniProt O00519); enzyme activity, inhibitor; 30 µM): 11%

CCC(N)Cc1cc(OC)c(COC)cc1OC (stereo not drawn)
Emax (5-hydroxytryptamine receptor 2C (HTR2C, Homo sapiens, UniProt P28335); G protein activation, agonist, BRET): 82%
